Results as given in ChEMBL document CHEMBL2010643 (Bioorg Med Chem Lett, 2012).
The source made the active and inactive calls. The rule behind the calls is not given here.

Tests used:
[1] = target: Proto-oncogene tyrosine-protein kinase Src (Homo sapiens) (UniProt P12931); assay: Inhibition of Src assessed as residual activity at 1 uM relative to control
[2] = target: Dual specificity protein kinase TTK (Homo sapiens) (UniProt P33981); assay: Inhibition of TTK assessed as residual activity at 1 uM relative to control
Method in brief: (§1)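 Radioactivity-based enzymatic kinase assays run across a 124-kinase profiling panel (Dundee), reporting the remaining kinase activity relative to a control.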

[3] = target: Dual specificity tyrosine-phosphorylation-regulated kinase 2 (Homo sapiens) (UniProt Q92630); assay: Inhibition of DYRK2 assessed as residual activity at 10 uM relative to control
[4] = target: Eukaryotic elongation factor 2 kinase (Homo sapiens) (UniProt O00418); assay: Inhibition of EF2K assessed as residual activity at 10 uM relative to control
Sequence of Eukaryotic elongation factor 2 kinase (Homo sapiens) (O00418 whole entry): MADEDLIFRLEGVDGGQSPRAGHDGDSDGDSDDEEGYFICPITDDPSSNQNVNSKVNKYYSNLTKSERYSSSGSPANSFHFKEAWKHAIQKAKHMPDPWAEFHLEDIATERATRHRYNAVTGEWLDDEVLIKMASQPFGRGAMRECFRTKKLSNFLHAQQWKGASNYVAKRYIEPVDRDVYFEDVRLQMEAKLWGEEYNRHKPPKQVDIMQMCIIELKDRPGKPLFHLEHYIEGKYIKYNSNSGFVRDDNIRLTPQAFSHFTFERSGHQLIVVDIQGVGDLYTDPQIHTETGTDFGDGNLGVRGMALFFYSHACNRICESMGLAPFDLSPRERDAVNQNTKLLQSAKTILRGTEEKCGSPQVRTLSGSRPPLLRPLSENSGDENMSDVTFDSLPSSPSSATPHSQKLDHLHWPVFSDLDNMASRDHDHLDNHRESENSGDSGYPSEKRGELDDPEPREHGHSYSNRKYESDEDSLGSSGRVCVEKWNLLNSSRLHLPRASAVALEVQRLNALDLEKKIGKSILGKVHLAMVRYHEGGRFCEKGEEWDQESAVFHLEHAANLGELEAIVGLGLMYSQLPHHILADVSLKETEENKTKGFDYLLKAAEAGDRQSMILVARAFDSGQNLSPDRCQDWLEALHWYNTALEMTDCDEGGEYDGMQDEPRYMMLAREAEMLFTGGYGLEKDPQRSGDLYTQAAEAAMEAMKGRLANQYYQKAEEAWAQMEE

[5] = target: Mitogen-activated protein kinase kinase kinase 1 (Homo sapiens) (UniProt Q13233); assay: Inhibition of MEKK1 assessed as residual activity at 10 uM relative to control
[6] = target: Dual specificity mitogen-activated protein kinase kinase 6 (Homo sapiens) (UniProt P52564); assay: Inhibition of MKK6 assessed as residual activity at 10 uM relative to control
[7] = target: Serine/threonine-protein kinase 16 (Homo sapiens) (UniProt O75716); assay: Inhibition of MPSK1 assessed as residual activity at 10 uM relative to control
[8] = target: Serine/threonine-protein kinase PAK 4 (Homo sapiens) (UniProt O96013); assay: Inhibition of PAK4 assessed as residual activity at 10 uM relative to control
Sequence of Serine/threonine-protein kinase PAK 4 (Homo sapiens) (O96013 whole entry, looked up): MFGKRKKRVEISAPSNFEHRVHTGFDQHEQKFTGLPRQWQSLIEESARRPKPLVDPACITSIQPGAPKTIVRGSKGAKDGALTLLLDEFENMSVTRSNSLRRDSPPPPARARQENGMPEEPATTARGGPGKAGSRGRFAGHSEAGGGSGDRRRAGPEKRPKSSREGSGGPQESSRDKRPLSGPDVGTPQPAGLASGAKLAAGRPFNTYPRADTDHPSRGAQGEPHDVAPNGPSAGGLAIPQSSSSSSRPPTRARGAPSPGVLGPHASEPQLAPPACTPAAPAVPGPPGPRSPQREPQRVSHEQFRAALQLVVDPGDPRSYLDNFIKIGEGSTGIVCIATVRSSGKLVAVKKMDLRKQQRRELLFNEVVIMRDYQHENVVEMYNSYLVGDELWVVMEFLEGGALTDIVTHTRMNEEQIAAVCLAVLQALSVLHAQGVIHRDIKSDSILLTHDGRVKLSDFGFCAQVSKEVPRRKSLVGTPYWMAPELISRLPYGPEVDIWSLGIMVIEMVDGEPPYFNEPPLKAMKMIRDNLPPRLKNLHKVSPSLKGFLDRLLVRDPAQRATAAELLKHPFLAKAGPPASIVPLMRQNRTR

[9] = target: Serine/threonine-protein kinase pim-1 (Homo sapiens) (UniProt P11309); assay: Inhibition of PIM1 assessed as residual activity at 10 uM relative to control
[10] = target: RAC-alpha serine/threonine-protein kinase (Homo sapiens) (UniProt P31749); assay: Inhibition of PKBalpha assessed as residual activity at 10 uM relative to control
[11] = target: Leucine-rich repeat serine/threonine-protein kinase 2 (Mus musculus) (UniProt Q5S006); assay: Inhibition of wild type LRRK2 phosphorylation at Ser910 in mouse 3T3 cells after 90 mins by Western blot analysis; format: cell-based
Method in brief: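 Mouse Swiss 3T3 cells treated with DMSO or increasing inhibitor concentrations for 90 min. Endogenous LRRK2 in lysates immunoblotted with purified phospho-specific antibodies to Ser910 and Ser935 and with a total LRRK2 antibody. Blots done in duplicate, representative of at least two independent experiments.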

[12] = tested on: Plasma; assay: AUClast in Swiss albino mouse plasma at 10 mg/kg, po; format: ADME, organism-based; parameters: time 0 - last, dose 10 mg/kg, route oral; conditions: in vivo
Method in brief: (§2)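 Male Swiss Albino mice were given a single dose, either intravenous at 1 mg/kg or oral at 10 mg/kg. AUClast was measured in plasma and in brain. Half-life, plasma clearance, volume of distribution and oral bioavailability were derived from the plasma data.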

[13] = Half life in Swiss albino mouse at 1 mg/kg, iv; format: ADME, organism-based; parameters: dose 1 mg/kg, route intravenous; conditions: in vivo; method in brief: as §2
[14] = target: MAP kinase-activated protein kinase 5 (Homo sapiens) (UniProt Q8IW41); assay: Inhibition of PRAK assessed as residual activity at 10 uM relative to control
Sequence of MAP kinase-activated protein kinase 5 (Homo sapiens) (Q8IW41 whole entry): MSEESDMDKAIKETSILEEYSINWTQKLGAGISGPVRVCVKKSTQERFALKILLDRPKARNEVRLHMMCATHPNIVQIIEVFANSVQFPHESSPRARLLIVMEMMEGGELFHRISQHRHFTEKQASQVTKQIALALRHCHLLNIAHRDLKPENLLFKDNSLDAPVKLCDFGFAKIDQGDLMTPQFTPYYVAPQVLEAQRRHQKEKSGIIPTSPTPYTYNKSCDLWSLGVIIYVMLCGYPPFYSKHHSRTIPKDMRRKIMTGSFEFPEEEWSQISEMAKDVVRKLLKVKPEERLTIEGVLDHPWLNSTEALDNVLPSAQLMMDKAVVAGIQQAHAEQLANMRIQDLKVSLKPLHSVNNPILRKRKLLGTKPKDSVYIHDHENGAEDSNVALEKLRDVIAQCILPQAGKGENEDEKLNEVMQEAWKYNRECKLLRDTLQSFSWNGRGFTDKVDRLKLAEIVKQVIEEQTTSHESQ

[15] = target: Ribosomal protein S6 kinase beta-1 (Homo sapiens) (UniProt P23443); assay: Inhibition of S6K1 assessed as residual activity at 10 uM relative to control
Sequence of Ribosomal protein S6 kinase beta-1 (Homo sapiens) (P23443 whole entry, looked up): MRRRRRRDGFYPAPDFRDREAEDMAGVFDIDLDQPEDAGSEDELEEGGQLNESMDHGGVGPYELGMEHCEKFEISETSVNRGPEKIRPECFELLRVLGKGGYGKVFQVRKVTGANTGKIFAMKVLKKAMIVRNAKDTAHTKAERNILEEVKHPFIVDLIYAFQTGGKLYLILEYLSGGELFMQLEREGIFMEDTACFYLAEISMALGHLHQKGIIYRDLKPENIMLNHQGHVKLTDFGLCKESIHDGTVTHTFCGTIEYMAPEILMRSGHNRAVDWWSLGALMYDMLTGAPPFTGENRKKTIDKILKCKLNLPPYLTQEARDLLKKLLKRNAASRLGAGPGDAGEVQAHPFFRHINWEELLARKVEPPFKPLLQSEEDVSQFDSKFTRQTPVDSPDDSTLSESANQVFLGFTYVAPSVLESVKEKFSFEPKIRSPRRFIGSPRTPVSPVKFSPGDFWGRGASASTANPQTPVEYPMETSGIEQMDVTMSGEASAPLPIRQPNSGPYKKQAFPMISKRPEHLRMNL

[16] = target: Serine/threonine-protein kinase TBK1 (Homo sapiens) (UniProt Q9UHD2); assay: Inhibition of TBK1 assessed as residual activity at 10 uM relative to control
[17] = target: Tau-tubulin kinase 1 (Homo sapiens) (UniProt Q5TCY1); assay: Inhibition of TTBK1 assessed as residual activity at 10 uM relative to control; method in brief: as §1
[18] = Inhibition of CK1 assessed as residual activity at 1 uM relative to control
Method in brief: (§3)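 Standard radioactivity-based enzymatic assays were run across a 124-kinase panel (Dundee profiling), with compound at 1 µM. Kinase activity was expressed relative to control.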

[19] = target: Tyrosine-protein kinase CSK (Homo sapiens) (UniProt P41240); assay: Inhibition of CSK assessed as residual activity at 1 uM relative to control; method in brief: as §3
Sequence of Tyrosine-protein kinase CSK (Homo sapiens) (P41240 2-450 limits assumed): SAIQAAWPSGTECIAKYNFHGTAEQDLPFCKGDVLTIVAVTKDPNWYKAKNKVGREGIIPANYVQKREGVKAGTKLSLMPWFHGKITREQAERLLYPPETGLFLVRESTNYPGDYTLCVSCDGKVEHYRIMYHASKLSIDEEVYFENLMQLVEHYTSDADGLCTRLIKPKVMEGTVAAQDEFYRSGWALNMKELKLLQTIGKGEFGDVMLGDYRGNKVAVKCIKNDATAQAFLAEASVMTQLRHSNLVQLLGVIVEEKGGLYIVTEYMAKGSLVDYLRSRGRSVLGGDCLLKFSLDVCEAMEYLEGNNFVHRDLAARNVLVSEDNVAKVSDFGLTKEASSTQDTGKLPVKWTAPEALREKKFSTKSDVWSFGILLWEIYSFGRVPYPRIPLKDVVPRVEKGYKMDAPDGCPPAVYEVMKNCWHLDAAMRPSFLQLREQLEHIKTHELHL

[20] = tested on: Mus musculus; assay: Inhibition of LRRK2 phosphorylation at Ser935 in C57BL/6 mouse spleen at 50 mg/kg, po administered for 8 hrs followed by 2 hrs dosing; format: functional, organism-based; parameters: dose 50 mg/kg
Method in brief: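 Mice were dosed by oral gavage at 10 or 50 mg/kg. Brain, spleen and kidney were collected. Endogenous LRRK2 was resolved by SDS–PAGE and blotted with phospho-specific antibodies to Ser910 and Ser935 and with an antibody to total LRRK2.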

[21] = target: Tyrosine-protein kinase BTK (Homo sapiens) (UniProt Q06187); assay: Inhibition of BTK assessed as residual activity at 10 uM relative to control
[22] = target: Eukaryotic elongation factor 2 kinase (Homo sapiens) (UniProt O00418); assay: Inhibition of EF2K assessed as residual activity at 1 uM relative to control; method in brief: as §3
[23] = target: Eukaryotic translation initiation factor 2-alpha kinase 3 (Homo sapiens) (UniProt Q9NZJ5); assay: Inhibition of EIF2AK3 assessed as residual activity at 1 uM relative to control; method in brief: as §3
[24] = target: Ephrin type-A receptor 2 (Homo sapiens) (UniProt P29317); assay: Inhibition of EPH-A2 assessed as residual activity at 1 uM relative to control; method in brief: as §3
[25] = target: Glycogen synthase kinase-3 beta (Homo sapiens) (UniProt P49841); assay: Inhibition of GSK3b assessed as residual activity at 1 uM relative to control; method in brief: as §3
Sequence of Glycogen synthase kinase-3 beta (Homo sapiens) (P49841 whole entry, looked up): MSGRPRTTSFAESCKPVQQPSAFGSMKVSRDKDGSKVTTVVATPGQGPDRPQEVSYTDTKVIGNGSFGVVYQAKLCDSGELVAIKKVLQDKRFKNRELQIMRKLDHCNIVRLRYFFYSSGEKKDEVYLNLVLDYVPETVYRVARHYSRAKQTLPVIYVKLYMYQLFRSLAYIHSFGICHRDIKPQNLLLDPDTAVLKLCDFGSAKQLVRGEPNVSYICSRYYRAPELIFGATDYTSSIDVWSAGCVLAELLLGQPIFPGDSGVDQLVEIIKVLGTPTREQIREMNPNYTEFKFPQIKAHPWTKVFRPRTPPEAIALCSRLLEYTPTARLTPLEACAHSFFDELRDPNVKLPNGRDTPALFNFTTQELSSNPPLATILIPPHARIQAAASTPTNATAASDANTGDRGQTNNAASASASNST

[26] = target: Serine/threonine-protein kinase STK11 (Homo sapiens) (UniProt Q15831); assay: Inhibition of LKB1 assessed as residual activity at 1 uM relative to control
Sequence of Serine/threonine-protein kinase STK11 (Homo sapiens) (Q15831 whole entry): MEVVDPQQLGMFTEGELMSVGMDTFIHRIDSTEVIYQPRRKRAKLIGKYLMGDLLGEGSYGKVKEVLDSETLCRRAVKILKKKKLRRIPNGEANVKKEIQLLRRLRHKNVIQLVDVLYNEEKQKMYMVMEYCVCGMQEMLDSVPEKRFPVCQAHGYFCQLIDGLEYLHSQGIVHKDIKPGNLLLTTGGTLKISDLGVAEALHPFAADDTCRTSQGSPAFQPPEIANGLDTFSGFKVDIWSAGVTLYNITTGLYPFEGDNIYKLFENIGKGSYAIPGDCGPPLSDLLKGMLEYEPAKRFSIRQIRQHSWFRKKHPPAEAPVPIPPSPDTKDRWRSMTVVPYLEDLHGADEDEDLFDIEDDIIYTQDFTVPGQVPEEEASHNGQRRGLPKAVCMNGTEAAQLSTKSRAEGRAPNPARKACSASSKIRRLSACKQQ

[27] = target: MAP kinase-interacting serine/threonine-protein kinase 2 (Homo sapiens) (UniProt Q9HBH9); assay: Inhibition of MNK2 assessed as residual activity at 1 uM relative to control
[28] = target: Serine/threonine-protein kinase 26 (Homo sapiens) (UniProt Q9P289); assay: Inhibition of MST4 assessed as residual activity at 1 uM relative to control
[29] = target: Mitogen-activated protein kinase 13 (Homo sapiens) (UniProt O15264); assay: Inhibition of p38delta MAPK assessed as residual activity at 1 uM relative to control; method in brief: as §1
Sequence of Mitogen-activated protein kinase 13 (Homo sapiens) (O15264 whole entry): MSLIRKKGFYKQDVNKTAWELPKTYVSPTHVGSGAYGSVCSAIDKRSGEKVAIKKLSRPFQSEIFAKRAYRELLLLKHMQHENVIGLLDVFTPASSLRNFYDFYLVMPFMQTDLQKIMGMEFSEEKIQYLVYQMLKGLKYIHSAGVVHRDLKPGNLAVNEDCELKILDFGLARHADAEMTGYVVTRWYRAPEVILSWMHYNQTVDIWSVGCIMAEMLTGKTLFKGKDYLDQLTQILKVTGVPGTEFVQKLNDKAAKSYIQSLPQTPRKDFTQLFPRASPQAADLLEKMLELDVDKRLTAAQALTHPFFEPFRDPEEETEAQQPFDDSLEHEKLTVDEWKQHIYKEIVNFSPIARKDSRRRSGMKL

[30] = target: Mitogen-activated protein kinase 12 (Homo sapiens) (UniProt P53778); assay: Inhibition of p38gamma MAPK assessed as residual activity at 1 uM relative to control; method in brief: as §1
Sequence of Mitogen-activated protein kinase 12 (Homo sapiens) (P53778 whole entry): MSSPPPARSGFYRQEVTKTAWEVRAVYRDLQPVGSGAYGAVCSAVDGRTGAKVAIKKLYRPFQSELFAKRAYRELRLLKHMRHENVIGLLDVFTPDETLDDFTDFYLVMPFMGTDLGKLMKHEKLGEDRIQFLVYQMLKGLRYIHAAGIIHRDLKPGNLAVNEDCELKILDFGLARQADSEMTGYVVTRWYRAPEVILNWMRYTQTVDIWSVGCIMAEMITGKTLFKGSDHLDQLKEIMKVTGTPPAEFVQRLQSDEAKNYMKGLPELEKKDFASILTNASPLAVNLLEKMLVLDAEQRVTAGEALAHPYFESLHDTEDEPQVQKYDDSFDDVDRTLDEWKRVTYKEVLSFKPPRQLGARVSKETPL

[31] = target: Serine/threonine-protein kinase PAK 4 (Homo sapiens) (UniProt O96013); assay: Inhibition of PAK4 assessed as residual activity at 1 uM relative to control
[32] = target: Serine/threonine-protein kinase pim-2 (Homo sapiens) (UniProt Q9P1W9); assay: Inhibition of PIM2 assessed as residual activity at 1 uM relative to control
[33] = target: Serine/threonine-protein kinase pim-3 (Homo sapiens) (UniProt Q86V86); assay: Inhibition of PIM3 assessed as residual activity at 1 uM relative to control
[34] = target: MAP kinase-activated protein kinase 5 (Homo sapiens) (UniProt Q8IW41); assay: Inhibition of PRAK assessed as residual activity at 1 uM relative to control
[35] = target: Serine/threonine-protein kinase PLK1 (Homo sapiens) (UniProt P53350); assay: Inhibition of PLK1 assessed as residual activity at 1 uM relative to control
Sequence of Serine/threonine-protein kinase PLK1 (Homo sapiens) (P53350 whole entry): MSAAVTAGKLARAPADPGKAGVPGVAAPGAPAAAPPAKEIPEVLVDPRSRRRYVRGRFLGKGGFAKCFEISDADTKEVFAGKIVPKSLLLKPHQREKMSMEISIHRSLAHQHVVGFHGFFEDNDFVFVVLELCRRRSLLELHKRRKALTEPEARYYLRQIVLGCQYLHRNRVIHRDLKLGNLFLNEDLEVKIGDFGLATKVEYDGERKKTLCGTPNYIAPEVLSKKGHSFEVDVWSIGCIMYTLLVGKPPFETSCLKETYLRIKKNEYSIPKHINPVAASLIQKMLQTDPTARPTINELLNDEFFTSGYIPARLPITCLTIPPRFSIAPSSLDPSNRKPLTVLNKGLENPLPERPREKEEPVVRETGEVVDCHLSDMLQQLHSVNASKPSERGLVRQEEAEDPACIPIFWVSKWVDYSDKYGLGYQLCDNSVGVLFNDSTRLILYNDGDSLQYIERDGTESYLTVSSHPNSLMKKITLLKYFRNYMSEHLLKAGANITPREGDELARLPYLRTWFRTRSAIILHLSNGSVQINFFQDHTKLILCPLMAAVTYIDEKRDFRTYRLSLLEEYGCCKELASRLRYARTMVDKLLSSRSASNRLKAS

For `COc1cc(N2CCC(N3CCN(C)CC3)CC2)ccc1Nc1ncc(Cl)c(Nc2ccccc2S(=O)(=O)C(C)C)n1` [TAE-684], the Activity [1] was 44%, the Activity [2] was 73% and the Activity [3] was 106%. It also gave an Activity [4] of 94%, an Activity [5] of 104% and an Activity [6] of 75%. It also gave an Activity [7] of 96%, an Activity [8] of 44% and an Activity [9] of 101%. For the same molecule, the Activity [10] was 109%, the inhibition [11] was “Dose-dependent effect” and the AUClast [12] was 6374 ng·h/mL. The half-life [13] was 11.3 h, the Activity [14] was 110% and the Activity [15] was 68%. For the same molecule, the Activity [16] was 71%, the Activity [17] was 101% and the Activity [18] was 102%. For the same molecule, the Activity [19] was 77%, the inhibition [20] was “Active” and the Activity [21] was 38%. It also gave an Activity [22] of 96%, an Activity [23] of 101% and an Activity [24] of 70%. For the same molecule, the Activity [25] was 104%, the Activity [26] was 94% and the Activity [27] was 101%. It also gave an Activity [28] of 92%, an Activity [29] of 94% and an Activity [30] of 102%. The Activity [31] was 75%, the Activity [32] was 91% and the Activity [33] was 106%. The Activity [34] was 101% and the Activity [35] was 38%.
